Measured values: ChEMBL document CHEMBL3045973, “Synthesis and insecticidal activity of novel 4beta-halogenated benzoylamino podophyllotoxins against Pieris rapae Linnaeus” (2002)
Active and inactive are the calls of the source. No cut-off for these calls is given here.

How the values were obtained:
Pieris rapae [1] = test: Insecticidal activity against fifth-instar larvae of Pieris rapae fed on compound treated cabbage leaf assessed as mortality at 250 ppm dipped for 3 secs measured after 10 days (reference value: 6.67 1.56%); format: functional
Pieris rapae [2] = test: Insecticidal activity against fifth-instar larvae of Pieris rapae fed on compound treated cabbage leaf assessed as immobilization at 250 ppm dipped for 3 secs measured after 48 hr relative to control; format: functional, organism-based
Pieris rapae [3] = test: Insecticidal activity against fifth-instar larvae of Pieris rapae fed on compound treated cabbage leaf assessed as change in spontaneous movement at 250 ppm dipped for 3 secs measured after 24 hr relative to control; format: functional, organism-based
Pieris rapae [4] = test: Insecticidal activity against fifth-instar larvae of Pieris rapae fed on compound treated cabbage leaf assessed as inhibition of reproduction in pupated adultoids at 250 ppm dipped for 3 secs relative to control; format: functional, organism-based
Pieris rapae [5] = test: Insecticidal activity against fifth-instar larvae of Pieris rapae fed on compound treated cabbage leaf assessed as paralysis at 250 ppm dipped for 3 secs measured after 48 hr relative to control; format: functional, organism-based
Pieris rapae [6] = test: Insecticidal activity against fifth-instar larvae of Pieris rapae fed on compound treated cabbage leaf assessed as delay in metamorophosis at 250 ppm dipped for 3 secs relative to control; format: functional, organism-based
In short: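 Fifth-instar P. rapae larvae dosed by the leaf-dipping method at 250 ppm. Development time from larva to adulthood was compared with a control group.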

Pieris rapae [7] = test: Insecticidal activity against fifth-instar larvae of Pieris rapae fed on compound treated cabbage leaf assessed as loss of body fluid at 250 ppm dipped for 3 secs measured after 48 hr relative to control; format: functional, organism-based
Pieris rapae [8] = test: Insecticidal activity against fifth-instar larvae of Pieris rapae fed on compound treated cabbage leaf assessed as mortality at 250 ppm dipped for 3 secs measured after 15 days (reference value: 10 1.22%); format: functional
Pieris rapae [9] = test: Insecticidal activity against fifth-instar larvae of Pieris rapae fed on compound treated cabbage leaf assessed as mortality at 250 ppm dipped for 3 secs measured after 5 days (reference value: 0%); format: functional

Row | Compound | mortality (Pieris rapae [1]) | Activity (Pieris rapae [2]) | Activity (Pieris rapae [3]) | Activity (Pieris rapae [4]) | Activity (Pieris rapae [5]) | Activity (Pieris rapae [6]) | Activity (Pieris rapae [7]) | mortality (Pieris rapae [8]) | mortality (Pieris rapae [9])
1 | COc1cc([C@@H]2c3cc4c(cc3[C@@H](NC(=O)c3ccccc3Br)[C@H]3COC(=O)[C@H]23)OCO4)cc(OC)c1OC | 44.78% | Active | Active | Active | Active | Active | Active | 74.74% | 4.35%
2 | COc1cc([C@@H]2c3cc4c(cc3[C@@H](NC(=O)c3ccc(Br)cc3)[C@H]3COC(=O)[C@H]23)OCO4)cc(OC)c1OC | 51.85% | Active | Active | Active | Active | Active | Active | 85.97% | 14.81%
3 | COc1cc([C@@H]2c3cc4c(cc3[C@@H](NC(=O)c3ccccc3Cl)[C@H]3COC(=O)[C@H]23)OCO4)cc(OC)c1OC | 36.36% | Active | Active | Active | Active | Active | Active | 65.56% | 4.54%
4 | COc1cc([C@@H]2c3cc4c(cc3[C@@H](NC(=O)c3cccc(F)c3)[C@H]3COC(=O)[C@H]23)OCO4)cc(OC)c1OC | 49.46% | Active | Active | Active | Active | Active | Active | 86.7% | 18.57%
5 | COc1cc([C@@H]2c3cc4c(cc3[C@@H](NC(=O)c3ccc(Cl)cc3)[C@H]3COC(=O)[C@H]23)OCO4)cc(OC)c1OC | 72.08% | Active | Active | Active | Active | Active | Active | 94.95% | 36.84%
6 | CCOP(=S)(OCC)Oc1ccc([N+](=O)[O-])cc1 [PARATHION] | – | – | – | – | – | – | – | – | 100%
7 | COc1cc([C@@H]2c3cc4c(cc3[C@@H](NC(=O)c3ccccc3F)[C@H]3COC(=O)[C@H]23)OCO4)cc(OC)c1OC | 46.41% | Active | Active | Active | Active | Active | Active | 68.42% | 22.68%
8 | COc1cc([C@@H]2c3cc4c(cc3[C@H](O)[C@H]3COC(=O)[C@H]23)OCO4)cc(OC)c1OC [PODOFILOX] | 53.36% | Active | Active | Active | Active | Active | Active | 74.74% | 34.02%
9 | COc1cc([C@@H]2c3cc4c(cc3[C@@H](NC(=O)c3ccccc3I)[C@H]3COC(=O)[C@H]23)OCO4)cc(OC)c1OC | 48.36% | Active | Active | Active | Active | Active | Active | 69.69% | 12.62%
10 | COc1cc([C@@H]2c3cc4c(cc3[C@@H](N)[C@H]3COC(=O)[C@H]23)OCO4)cc(OC)c1OC [4BETA-NH2-PODOPHYLLOTOXIN] | 36.43% | Active | Active | Active | Active | Active | Active | 49.48% | 21.69%
11 | COc1cc([C@@H]2c3cc4c(cc3[C@@H](NC(=O)c3ccc(I)cc3)[C@H]3COC(=O)[C@H]23)OCO4)cc(OC)c1OC | 48.28% | Active | Active | Active | Active | Active | Active | 73.87% | 20.73%
12 | COc1cc([C@@H]2c3cc4c(cc3[C@@H](NC(=O)c3cccc(Cl)c3)[C@H]3COC(=O)[C@H]23)OCO4)cc(OC)c1OC | 54.25% | Active | Active | Active | Active | Active | Active | 94.73% | 16.56%
13 | COc1cc([C@@H]2c3cc4c(cc3[C@@H](NC(=O)c3cccc(Br)c3)[C@H]3COC(=O)[C@H]23)OCO4)cc(OC)c1OC | 69.23% | Active | Active | Active | Active | Active | Active | 85.42% | 46.15%
14 | COc1cc([C@@H]2c3cc4c(cc3[C@@H](NC(=O)c3ccc(F)cc3)[C@H]3COC(=O)[C@H]23)OCO4)cc(OC)c1OC | 44.74% | Active | Active | Active | Active | Active | Active | 66.76% | 11.11%
15 | COc1cc([C@@H]2c3cc4c(cc3[C@@H](NC(=O)c3cccc(I)c3)[C@H]3COC(=O)[C@H]23)OCO4)cc(OC)c1OC | 40.71% | Active | Active | Active | Active | Active | Active | 69.69% | 8.35%
